Experimental data pooled from the literature.
Cell line: MDA-MB-231
Read-out: cell growth or viability

Compound	technique	tested at	time	quantity	result
COc1ccc(/C=C\c2cc(OC)c(OC)c(OC)c2)cc1O	imaging		72 h	CC50	3.7 nM
Clc1ccc(Cn2c(-c3ccc(Cl)cc3)nc3ccccc32)cc1	MTT			IC50	7.48 µM
COc1cccc2c1C(=O)c1c(O)c3c(c(O)c1C2=O)C[C@@](O)(C(=O)CO)C[C@@H]3O[C@H]1C[C@H](N)[C@H](O)[C@H](C)O1	MTT	100 µM	24 h	viability	4.1%
COc1ccc(-c2nc3ccc(C)cc3[nH]2)cc1O	MTT		48 h	IC50	55.1 µM
COc1cc2c(cc1OS(N)(=O)=O)CCN(Cc1cccc(OC)c1OC)C2	WST-1		96 h	GI50	888 nM
C[C@]1(c2nc3c(C(N)=O)cccc3[nH]2)CCCN1	ATP luminescence		7 days	EC50	> 10 µM
COc1cccc(-c2nc3ccc(C)cc3[nH]2)c1	MTT		48 h	IC50	15.6 µM
O=C1CCCCC1=C1Sc2nc3ccc(S(=O)(=O)N4CCCC4)cc3nc2S1	MTT	3.125 µM	24 h	viability	69.8%
C[C@]12CC[C@@H]3c4ccc(O)cc4CC[C@H]3[C@@H]1CC[C@@H]2O	ATP luminescence		72 h	EC90	40.1 µM
Cc1ccc2nc(-c3ccc(F)cc3)[nH]c2c1	MTT		48 h	IC50	> 100 µM
CC(=O)O[C@H]1C(=O)[C@@]2(C)[C@H]([C@H](OC(=O)c3ccccc3)[C@]3(O)C[C@H](OC(=O)[C@H](O)[C@@H](NC(=O)c4ccccc4)c4ccccc4)C(C)=C1C3(C)C)[C@]1(OC(C)=O)CO[C@@H]1C[C@@H]2O	WST-1		96 h	GI50	2 nM
CCc1cccc(CN2CCc3cc(OS(N)(=O)=O)c(OC)cc3C2)c1	WST-1		96 h	GI50	8000 nM
COc1cccc2c1C(=O)c1c(O)c3c(c(O)c1C2=O)C[C@@](O)(C(=O)CO)C[C@@H]3O[C@H]1C[C@H](N)[C@H](O)[C@H](C)O1	MTT		48 h	IC90	> 20 µM
COc1cc2c(cc1OS(N)(=O)=O)CCN(Cc1cccc(C(C)=O)c1)C2	WST-1		96 h	GI50	983 nM
Cc1ccc2nc(-c3cc(Br)ccc3O)[nH]c2c1	MTT		48 h	IC50	6.69 µM
CCOc1cc(CN2CCc3cc(O)c(OC)cc3C2)cc(OCC)c1OCC	WST-1		96 h	GI50	> 100000 nM
CCCCCCCC(=O)NCC(=O)OC	MTT	10 µM	48 h	inhibition	10%
CCOc1cccc(CN2CCc3cc(O)c(OC)cc3C2)c1	WST-1		96 h	GI50	> 100000 nM
CCOC(=O)C(C(C)=O)=C1Sc2nc3ccc(S(=O)(=O)N4CCCC4)cc3nc2S1	MTT	50 µM	24 h	viability	8.1%
O=C(c1cc(Cc2n[nH]c(=O)c3ccccc23)ccc1F)N1CCN(C(=O)C2CC2)CC1	ATP luminescence		7 days	EC50	~5 µM
Clc1ccc(-c2nc3ccccc3[nH]2)c(Cl)c1	MTT		48 h	IC50	52.2 µM
COc1cc2c(cc1OS(N)(=O)=O)CCN(Cc1cccc(OS(N)(=O)=O)c1)C2	WST-1		96 h	GI50	34900 nM
COc1cc2c(cc1O)CCN(Cc1cc(Cl)c(OC)c(OC)c1)C2	WST-1		96 h	GI50	400 nM
COc1cc2c(cc1O)CCN(Cc1cccc([N+](=O)[O-])c1)C2	WST-1		96 h	GI50	> 100000 nM
O=[N+]([O-])c1ccc(-c2nc3ccccc3[nH]2)cc1	MTT		48 h	IC50	26.9 µM
CCOc1cccc(CN2CCc3cc(OS(N)(=O)=O)c(OC)cc3C2)c1	WST-1		96 h	GI50	650 nM
N#CC(C(=O)Nc1cccc(C(F)(F)F)c1)=C1Sc2nc3ccc(S(=O)(=O)N4CCCC4)cc3nc2S1	MTT	100 µM	24 h	viability	12.9%
COc1cc2c(cc1O)CCN(Cc1cccc(OC)c1OC)C2	WST-1		96 h	GI50	> 100000 nM
COc1cccc(-c2nc3ccccc3n2Cc2ccccc2)c1	MTT			IC50	43.3 µM
